The values that follow come from ChEMBL document CHEMBL2150980 (Eur J Med Chem, 2012).

In assay [1] the target is T1, Alpha-1B adrenergic receptor (Homo sapiens, UniProt P35368).
T1 sequence (P35368 whole entry): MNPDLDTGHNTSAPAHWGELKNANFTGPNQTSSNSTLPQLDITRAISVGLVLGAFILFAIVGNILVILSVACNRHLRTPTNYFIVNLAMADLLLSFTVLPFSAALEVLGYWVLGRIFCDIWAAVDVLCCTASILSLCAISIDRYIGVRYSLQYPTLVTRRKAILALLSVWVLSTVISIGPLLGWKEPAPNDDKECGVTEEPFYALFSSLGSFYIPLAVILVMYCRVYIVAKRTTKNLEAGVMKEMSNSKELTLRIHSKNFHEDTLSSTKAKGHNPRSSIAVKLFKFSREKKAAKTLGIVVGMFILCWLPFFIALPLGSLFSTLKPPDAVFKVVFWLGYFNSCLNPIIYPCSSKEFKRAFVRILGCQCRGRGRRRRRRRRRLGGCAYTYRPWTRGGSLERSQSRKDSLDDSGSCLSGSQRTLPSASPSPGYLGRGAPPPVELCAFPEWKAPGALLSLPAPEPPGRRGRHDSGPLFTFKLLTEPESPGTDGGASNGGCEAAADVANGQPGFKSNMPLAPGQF
Put plainly: Displacement of [3H]prazosin from human cloned alpha1B adrenoceptor expressed in CHO cell membranes after 30 mins by liquid scintillation counter.

In assay [2] the target is T2, Alpha-1D adrenergic receptor (Rattus norvegicus, UniProt P23944).
T2 sequence (P23944 whole entry): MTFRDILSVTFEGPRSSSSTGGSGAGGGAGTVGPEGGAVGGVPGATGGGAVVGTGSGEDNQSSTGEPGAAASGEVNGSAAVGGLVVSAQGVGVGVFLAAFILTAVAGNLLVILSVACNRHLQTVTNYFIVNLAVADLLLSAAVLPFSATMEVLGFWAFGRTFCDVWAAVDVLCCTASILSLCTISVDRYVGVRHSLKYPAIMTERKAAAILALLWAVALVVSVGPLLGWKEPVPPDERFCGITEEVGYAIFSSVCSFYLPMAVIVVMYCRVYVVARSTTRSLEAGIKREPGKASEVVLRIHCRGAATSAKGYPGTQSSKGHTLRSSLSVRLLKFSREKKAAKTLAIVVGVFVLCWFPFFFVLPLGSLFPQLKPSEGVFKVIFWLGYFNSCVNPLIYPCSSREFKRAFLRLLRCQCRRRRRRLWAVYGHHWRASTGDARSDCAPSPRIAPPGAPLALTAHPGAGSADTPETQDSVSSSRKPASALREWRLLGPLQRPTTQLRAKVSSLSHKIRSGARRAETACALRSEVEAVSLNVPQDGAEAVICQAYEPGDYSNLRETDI
Kind of assay: Antagonist activity at alpha1D adrenoceptor in Sprague-Dawley rat thoracic aorta assessed as inhibition of noradrenaline-induced contractions after 30 mins. It is filed as functional, tissue-based. To be noted: read-out: pA2 (converted).

For assay [3], the target named is T3, Adrenergic receptor alpha-2 (Rattus norvegicus, UniProt P22086+P19328+P22909).
T3 sequence (P22086 whole entry): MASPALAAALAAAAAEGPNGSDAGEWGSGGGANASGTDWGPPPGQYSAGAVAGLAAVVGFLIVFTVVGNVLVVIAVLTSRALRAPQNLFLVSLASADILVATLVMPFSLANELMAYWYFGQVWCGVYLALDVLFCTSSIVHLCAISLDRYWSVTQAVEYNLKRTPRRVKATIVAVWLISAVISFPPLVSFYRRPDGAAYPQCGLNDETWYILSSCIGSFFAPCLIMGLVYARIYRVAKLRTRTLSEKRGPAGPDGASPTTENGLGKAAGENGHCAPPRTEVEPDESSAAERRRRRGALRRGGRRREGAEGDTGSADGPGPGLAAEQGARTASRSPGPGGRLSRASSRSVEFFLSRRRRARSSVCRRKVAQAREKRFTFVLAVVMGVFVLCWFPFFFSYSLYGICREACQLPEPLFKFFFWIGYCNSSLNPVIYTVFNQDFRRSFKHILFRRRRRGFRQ
T3 sequence (P19328 whole entry): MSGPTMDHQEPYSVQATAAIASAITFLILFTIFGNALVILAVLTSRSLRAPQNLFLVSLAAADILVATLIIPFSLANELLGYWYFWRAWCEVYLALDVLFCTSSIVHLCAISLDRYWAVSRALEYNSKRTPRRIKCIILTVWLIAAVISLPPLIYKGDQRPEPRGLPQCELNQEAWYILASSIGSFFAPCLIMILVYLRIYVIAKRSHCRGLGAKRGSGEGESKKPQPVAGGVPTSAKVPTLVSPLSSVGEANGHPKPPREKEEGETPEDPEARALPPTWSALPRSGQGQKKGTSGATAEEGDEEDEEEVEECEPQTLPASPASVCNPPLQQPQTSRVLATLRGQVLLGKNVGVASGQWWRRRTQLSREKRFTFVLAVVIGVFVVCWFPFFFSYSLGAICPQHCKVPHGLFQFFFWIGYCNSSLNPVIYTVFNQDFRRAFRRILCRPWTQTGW
T3 sequence (P22909 whole entry): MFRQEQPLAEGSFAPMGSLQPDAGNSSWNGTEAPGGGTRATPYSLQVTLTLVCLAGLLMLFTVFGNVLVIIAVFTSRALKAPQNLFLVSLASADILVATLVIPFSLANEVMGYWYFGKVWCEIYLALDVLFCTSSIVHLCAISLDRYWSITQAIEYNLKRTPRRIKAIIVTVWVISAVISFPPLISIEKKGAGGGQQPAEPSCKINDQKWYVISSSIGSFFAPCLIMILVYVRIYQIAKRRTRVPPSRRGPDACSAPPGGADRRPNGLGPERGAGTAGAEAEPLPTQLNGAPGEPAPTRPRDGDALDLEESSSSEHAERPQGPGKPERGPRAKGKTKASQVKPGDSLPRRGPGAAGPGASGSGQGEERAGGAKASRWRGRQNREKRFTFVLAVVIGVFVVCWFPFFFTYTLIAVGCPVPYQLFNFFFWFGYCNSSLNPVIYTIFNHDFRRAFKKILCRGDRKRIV
Kind of assay: Antagonist activity at alpha2 adrenoceptor in Sprague-Dawley rat prostatic vas deferens assessed as suppression of clonidine-mediated inhibition of twitch response after 30 mins. It is filed as functional, tissue-based. The essentials: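 Prostatic vas deferens segments (1.5–2 cm) in Krebs at 37 °C, field-stimulated at 0.1 Hz with 3 ms square pulses, 20–40 V. Equilibrated 1 h at 0.35 g resting tension.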

What is called Ki is a measure of affinity in units of concentration, obtained from inhibition or displacement. Low readings indicate tighter binding, high ones weaker binding. The term pA2 denotes a measure of antagonist potency on a negative log scale. Take `COc1cccc(OC)c1OCCNC[C@H]1COc2cccc(Cl)c2O1.Cl`: affinity in assay [1] was put at a Ki of 2.19 nM. For the same compound, the Kb in assay [2] was 3.02 nM. In addition, in assay [3], the pA2 is reported as 6.02.

In the case of `COc1cccc(OC)c1OCCNC[C@H]1COc2cccc(O)c2O1.Cl`, the Ki in assay [1] is 30.9 nM. Moreover, in assay [2], the Kb is 51.3 nM. Further, in assay [3], the pA2 is reported as under 5.

`COc1cccc(OC)c1OCCNC[C@H]1COc2cccc(OC)c2O1.Cl` showed a Ki in assay [1] of 2.75 nM. Further, the Kb in assay [2] is 11.7 nM. In assay [3], the pA2 came to 6.23.

Compound `COc1cccc(OC)c1OCCNC[C@H]1COc2cccc(F)c2O1.Cl` showed a Ki in assay [1] of 2.4 nM. In addition, in assay [2], the Kb was 9.33 nM. Further, the pA2 in assay [3] is given as 6.26.

The compound `COc1cccc(OC)c1OCCNC[C@H]1COc2c(OC)cccc2O1.Cl` gave a Ki in assay [1] of 447 nM. In assay [2], the Kb is 5.75 nM. Moreover, the pA2 in assay [3] stood at 5.67.
